Assay results as given in ChEMBL document CHEMBL1122148, “Affinity therapeutics. 1. Selective incorporation of 2-thiouracil derivatives in murine melanomas. Cytostatic activity of 2-thiouracil arotinoids, 2-thiouracil retinoids, arotinoids, and retinoids” (1982).

Tests used:
S91 [1] = assay: Growth inhibition of Cloudman S91 Melanoma cells at 1 uM drug concentration; values are per cent of control; details: Mus musculus
S91 [2] = assay: Growth inhibition of Cloudman S91 Melanoma cells at 10 uM drug concentration; values are per cent of control; details: Mus musculus
Mus musculus [3] = assay: Cloudman S 91 melanoma tumor and organ incorporation of radioactivity 48 hr after 2.2 microCi dose injected intramuscularly in mouse lung; assay type: functional
In short: (§1)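 Cloudman S 91 cells in culture (3×10^6) were implanted subcutaneously into the right flank of DBA/2 mice. After 2 weeks the tumors were about 6×7 mm. The ³⁵S-labelled thiouracil was given intramuscularly into the right thigh, and mice were killed 48 h later. Four samples were taken per tumor and one per organ. Tissue was solubilized at 37 °C for 16 h, bleached, and counted by liquid scintillation. Results are radioactivity per mg wet weight.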

Mus musculus [4] = assay: Cloudman S 91 melanoma tumor and organ incorporation of radioactivity 48 hr after 2.2 microCi dose injected intramuscularly in mouse tumor; assay type: functional
In short: as §1

Mus musculus [5] = assay: Harding Passey melanoma tumor and organ incorporation of radioactivity 48 hr after 2.2 microCi dose injected intramuscularly in mouse kidney; assay type: functional
In short: (§2)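 Harding Passey melanoma tissue (strongly melanized) was minced, and the brei was implanted subcutaneously into the right flank of DBA/2 mice. Tumors reached about 6×7 mm by 2 weeks. The ³⁵S-labelled thiouracil was injected intramuscularly into the right thigh, and animals were killed 48 h later. Four samples were taken per tumor and one per organ. Tissue was solubilized at 37 °C for 16 h, bleached, and scintillation-counted. Results are radioactivity per mg wet weight.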

Mus musculus [6] = assay: Cloudman S 91 melanoma tumor and organ incorporation of radioactivity 48 hr after 2.2 microCi dose injected intramuscularly in mouse liver; assay type: functional
In short: as §1

Mus musculus [7] = assay: Harding Passey melanoma tumor and organ incorporation of radioactivity 48 hr after 2.2 microCi dose injected intramuscularly in mouse eye; assay type: functional
In short: as §2

Mus musculus [8] = assay: Cloudman S 91 melanoma tumor and organ incorporation of radioactivity 48 hr after 2.2 microCi dose injected intramuscularly in mouse spleen; assay type: functional
In short: as §1

Mus musculus [9] = assay: Harding Passey melanoma tumor and organ incorporation of radioactivity 48 hr after 2.2 microCi dose injected intramuscularly in mouse lung; assay type: functional
In short: as §2

Mus musculus [10] = assay: Harding Passey melanoma tumor and organ incorporation of radioactivity 48 hr after 2.2 microCi dose injected intramuscularly in mouse liver; assay type: functional
In short: as §2

Mus musculus [11] = assay: Harding Passey melanoma tumor and organ incorporation of radioactivity 48 hr after 2.2 microCi dose injected intramuscularly in mouse spleen; assay type: functional
In short: as §2

Mus musculus [12] = assay: Cloudman S 91 melanoma tumor and organ incorporation of radioactivity 48 h after 2.2 microCi dose injected intramuscularly in mouse eye; assay type: functional
In short: as §1

Mus musculus [13] = assay: Harding Passey melanoma tumor and organ incorporation of radioactivity 48 hr after 2.2 microCi dose injected intramuscularly in mouse tumor; assay type: functional
In short: as §2

Mus musculus [14] = assay: Cloudman S 91 melanoma tumor and organ incorporation of radioactivity 48 hr after 2.2 microCi dose injected intramuscularly in mouse kidney; assay type: functional
In short: as §1

Mus musculus [15] = assay: Harding Passey melanoma tumor and organ incorporation of radioactivity 48 hr after 1.4 microCi dose injected intramuscularly in mouse tumor; assay type: functional
In short: as §2

Mus musculus [16] = assay: Cloudman S 91 melanoma tumor and organ incorporation of radioactivity 48 hr after 1.4 microCi dose injected intramuscularly in mouse kidney; assay type: functional
In short: as §1

Mus musculus [17] = assay: Cloudman S 91 melanoma tumor and organ incorporation of radioactivity 48 hr after 1.4 microCi dose injected intramuscularly in mouse eye; assay type: functional
In short: as §1

Mus musculus [18] = assay: Harding Passey melanoma tumor and organ incorporation of radioactivity 48 hr after 1.4 microCi dose injected intramuscularly in mouse lung; assay type: functional
In short: as §2

Mus musculus [19] = assay: Harding Passey melanoma tumor and organ incorporation of radioactivity 48 hr after 1.4 microCi dose injected intramuscularly in mouse liver; assay type: functional
In short: as §2

Mus musculus [20] = assay: Harding Passey melanoma tumor and organ incorporation of radioactivity 48 hr after 1.4 microCi dose injected intramuscularly in mouse eye; assay type: functional
In short: as §2

Mus musculus [21] = assay: Cloudman S 91 melanoma tumor and organ incorporation of radioactivity 48 hr after 1.4 microCi dose injected intramuscularly in mouse tumor; assay type: functional
In short: as §1

Mus musculus [22] = assay: Cloudman S 91 melanoma tumor and organ incorporation of radioactivity 48 h after 1.4 microCi dose injected intramuscularly in mouse lung; assay type: functional
In short: as §1

Mus musculus [23] = assay: Harding Passey melanoma tumor and organ incorporation of radioactivity 48 hr after 1.4 microCi dose injected intramuscularly in mouse kidney; assay type: functional
In short: as §2

Mus musculus [24] = assay: Cloudman S 91 melanoma tumor and organ incorporation of radioactivity 48 hr after 1.4 microCi dose injected intramuscularly in mouse spleen; assay type: functional
In short: as §1

Mus musculus [25] = assay: Harding Passey melanoma tumor and organ incorporation of radioactivity 48 hr after 1.4 microCi dose injected intramuscularly in mouse spleen; assay type: functional
In short: as §2

Mus musculus [26] = assay: Cloudman S 91 melanoma tumor and organ incorporation of radioactivity 48 hr after 1.4 microCi dose injected intramuscularly in mouse liver; assay type: functional
In short: as §1

Mus musculus [27] = assay: Harding Passey melanoma tumor and organ incorporation of radioactivity 48 hr after 5.1 microCi dose injected intramuscularly in mouse tumor; assay type: functional
In short: as §2

Mus musculus [28] = assay: Harding Passey melanoma tumor and organ incorporation of radioactivity 48 hr after 5.1 microCi dose injected intramuscularly in mouse eye; assay type: functional
In short: as §2

Mus musculus [29] = assay: Harding Passey melanoma tumor and organ incorporation of radioactivity 48 hr after 5.1 microCi dose injected intramuscularly in mouse liver; assay type: functional
In short: as §2

Mus musculus [30] = assay: Harding Passey melanoma tumor and organ incorporation of radioactivity 48 hr after 5.1 microCi dose injected intramuscularly in mouse kidney; assay type: functional
In short: as §2

Mus musculus [31] = assay: Harding Passey melanoma tumor and organ incorporation of radioactivity 48 hr after 5.1 microCi dose injected intramuscularly in mouse lung; assay type: functional
In short: as §2

Mus musculus [32] = assay: Harding Passey melanoma tumor and organ incorporation of radioactivity 48 hr after 5.1 microCi dose injected intramuscularly in mouse spleen; assay type: functional
In short: as §2

Compound: N#CSCCCCc1cnc(S)nc1O
- level, % of control at 1 µM (S91 [1]): 93%
- level, % of control at 10 µM (S91 [2]): 100%

Compound: O=Cc1ccc(C(=O)OCCCCc2cnc(S)nc2O)cc1
- level, % of control at 1 µM (S91 [1]): 118%
- level, % of control at 10 µM (S91 [2]): 98%

Compound: C/C=C/C=C/C(=O)OCCCCc1cnc(S)nc1O
- level, % of control at 1 µM (S91 [1]): 139%
- level, % of control at 10 µM (S91 [2]): 94%

Compound: OCCCCc1cnc(S)nc1O
- Activity (Mus musculus [3]): 3 c.p.m. min-1 mg-1
- Activity (Mus musculus [4]): 7.6 c.p.m. min-1 mg-1
- Activity (Mus musculus [5]): 26.1 c.p.m. min-1 mg-1
- Activity (Mus musculus [6]): 6.1 c.p.m. min-1 mg-1
- Activity (Mus musculus [7]): 2.6 c.p.m. min-1 mg-1
- level, % of control at 1 µM (S91 [1]): 81%
- Activity (Mus musculus [8]): 1.5 c.p.m. min-1 mg-1
- Activity (Mus musculus [9]): 4 c.p.m. min-1 mg-1
- Activity (Mus musculus [10]): 8.8 c.p.m. min-1 mg-1
- Activity (Mus musculus [11]): 1.5 c.p.m. min-1 mg-1
- Activity (Mus musculus [12]): 2.7 c.p.m. min-1 mg-1
- Activity (Mus musculus [13]): 24.8 c.p.m. min-1 mg-1
- level, % of control at 10 µM (S91 [2]): 82%
- Activity (Mus musculus [14]): 8 c.p.m. min-1 mg-1

Compound: O=C1CCCC/C1=C/CCCc1cnc(S)nc1O
- level, % of control at 1 µM (S91 [1]): 87%
- level, % of control at 10 µM (S91 [2]): 89%

Compound: CC(=O)OCCCCc1cnc(S)nc1O
- level, % of control at 1 µM (S91 [1]): 90%
- level, % of control at 10 µM (S91 [2]): 94%

Compound: CCOC(=O)c1ccc(/C=C(\C)c2ccc3c(c2)CCCC3)cc1
- level, % of control at 1 µM (S91 [1]): 81%
- level, % of control at 10 µM (S91 [2]): 97%

Compound: C/C(=C\c1ccc(C(=O)OCCCCc2cnc(S)nc2O)cc1)c1ccc2c(c1)CCCC2
- Activity (Mus musculus [15]): 10.6 c.p.m. min-1 mg-1
- Activity (Mus musculus [16]): 4.5 c.p.m. min-1 mg-1
- level, % of control at 1 µM (S91 [1]): 78%
- Activity (Mus musculus [17]): 1.8 c.p.m. min-1 mg-1
- Activity (Mus musculus [18]): 3.7 c.p.m. min-1 mg-1
- Activity (Mus musculus [19]): 9.9 c.p.m. min-1 mg-1
- Activity (Mus musculus [20]): 1.9 c.p.m. min-1 mg-1
- Activity (Mus musculus [21]): 4.4 c.p.m. min-1 mg-1
- Activity (Mus musculus [22]): 3.2 c.p.m. min-1 mg-1
- Activity (Mus musculus [23]): 6.6 c.p.m. min-1 mg-1
- Activity (Mus musculus [24]): 1.7 c.p.m. min-1 mg-1
- Activity (Mus musculus [25]): 1.2 c.p.m. min-1 mg-1
- Activity (Mus musculus [26]): 6.1 c.p.m. min-1 mg-1
- level, % of control at 10 µM (S91 [2]): 103%

Compound: O=Cc1ccc(C(=O)OCCc2cnc(S)nc2O)cc1
- level, % of control at 1 µM (S91 [1]): 82%
- level, % of control at 10 µM (S91 [2]): 83%

Compound: C/C(=C\c1ccc(C(=O)OCCCCc2cnc(S)nc2O)cc1)c1ccc2c(c1)C(C)(C)CCC2(C)C
- level, % of control at 1 µM (S91 [1]): 146%
- level, % of control at 10 µM (S91 [2]): 84%

Compound: CC1=C(/C=C/C(C)=C/C=C/C(C)=C/C(=O)OCCCCc2cnc(S)nc2O)C(C)(C)CCC1
- level, % of control at 1 µM (S91 [1]): 73%

Compound: C/C(=C\c1ccc(C(=O)O)cc1)c1ccc2c(c1)C(C)(C)CCC2(C)C
- level, % of control at 1 µM (S91 [1]): 122%
- level, % of control at 10 µM (S91 [2]): 98%

Compound: CC(O)Cc1cnc(S)nc1O (configuration not stated)
- level, % of control at 1 µM (S91 [1]): 134%
- level, % of control at 10 µM (S91 [2]): 106%

Compound: Oc1nc(S)ncc1CCCCBr
- level, % of control at 1 µM (S91 [1]): 109%
- level, % of control at 10 µM (S91 [2]): 100%

Compound: CCOC(=O)c1ccc(/C=C(\C)c2ccc3c(c2)C(C)(C)CCC3(C)C)cc1 [AROTINOID]
- level, % of control at 1 µM (S91 [1]): 134%
- level, % of control at 10 µM (S91 [2]): 98%

Compound: O=c1cc[nH]c(=S)[nH]1 [THIOURACIL]
- Activity (Mus musculus [27]): 153.3 c.p.m. min-1 mg-1
- Activity (Mus musculus [28]): 23.1 c.p.m. min-1 mg-1
- level, % of control at 1 µM (S91 [1]): 97%
- Activity (Mus musculus [29]): 20.5 c.p.m. min-1 mg-1
- Activity (Mus musculus [30]): 22.3 c.p.m. min-1 mg-1
- Activity (Mus musculus [31]): 4.7 c.p.m. min-1 mg-1
- level, % of control at 10 µM (S91 [2]): 97%
- Activity (Mus musculus [32]): 2.7 c.p.m. min-1 mg-1

Compound: CC1=C(/C=C/C(C)=C/C=C/C(C)=C/C(=O)O)C(C)(C)CCC1 [TRETINOIN]
- level, % of control at 1 µM (S91 [1]): 11%
